Measured values from ChEMBL document CHEMBL4350958, “Rational Design of Short Peptide Variants by Using Kunitzin-RE, an Amphibian-Derived Bioactivity Peptide, for Acquired Potent Broad-Spectrum Antimicrobial and Improved Therapeutic Potential of Commensalism Coinfection of Pathogens” (J Med Chem, 2019).
≈ marks a conversion by molar mass, not a printed value.

Columns and labels:
Staphylococcus aureus [1] = assay: Antibacterial activity against Staphylococcus aureus ATCC 29213 measured after 18 to 24 hrs in presence of NaCl; assay type: functional
Candida albicans [2] = assay: Antifungal activity against Candida albicans cgmcc2.2086 measured after 48 hrs in presence of ZnCl by broth microdilution method; assay type: functional; conditions: cgmcc2.2086, 48 h
Escherichia coli [3] = assay: Antibacterial activity against Escherichia coli K99 measured after 24 hrs; assay type: functional; conditions: K99, 24 h
In short: (§1)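 Broth microdilution adapted from NCCLS. Mid-log bacteria were diluted in MHB to a final (0.5–1) × 10^5 CFU mL−1. Peptides were serially diluted in 0.2% BSA and mixed with an equal volume of cells. After 24 h at 37 °C, MIC was read at A492 as the lowest concentration inhibiting 95% of growth. At least three independent experiments, each with three technical replicates.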

Staphylococcus aureus [4] = assay: Antibacterial activity against Staphylococcus aureus ATCC 25923 measured after 24 hrs; assay type: functional; conditions: ATCC 25923, 24 h
In short: (§2)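 Broth microdilution modified from NCCLS. Mid-log bacteria at (0.5–1) × 10^5 CFU mL−1 in MHB, mixed with peptides serially diluted in 0.2% BSA. Incubated 24 h at 37 °C, read at A492. MIC taken as lowest concentration giving 95% growth inhibition. At least three independent experiments, each with three technical replicates.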

[5] = Conformational stability in 50% trifluoro-ethyl alcohol assessed as alpha-helical structural propensity by measuring absorption spectra at minimum dichroic band at 35 uM by CD spectra analysis; assay type: physicochemical
In short: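 CD spectra from 190 to 250 nm of peptide at 35 μM in 10 mM PBS, 30 mM SDS micelles or 50% TFE, recorded in a 1.0-mm quartz cell. Ellipticity was converted to mean residue ellipticity. Three independent scans, each averaged over more than 3 runs.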

[6] = Cytotoxicity against mouse RAW264.7 cells assessed as cell viability at 2 to 64 uM measured after 18 to 24 hrs by MTT assay relative to control; assay type: cell-based; conditions: RAW264.7 cells, read-out: Activity
In short: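 MTT assay: RAW264.7 cells seeded at 1.0–2.0×10^4 per well and exposed to peptide (2–64 µM) for 18–24 h at 37 °C in 5% CO2. MTT (0.5 mg/mL) added for 4 h, formazan dissolved in DMSO, read at 570 nm. At least three independent experiments with triplicate wells.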

Erythrocyte = assay: Hemolytic activity in human RBC measured after 1 hr; assay type: ADME, cell-based
In short: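 Fresh healthy-donor human erythrocytes at ~1% (v/v) in PBS pH 7.4, mixed 1:1 with peptide (1–128 µM), 1 h at 37 °C. After centrifugation at 1000×g, supernatant hemoglobin read at 576 nm. Untreated cells set 0% and 0.1% Triton X-100 set 100%. MHC defined as the concentration giving >10% hemolysis. Three or more independent experiments, triplicates.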

Staphylococcus aureus [7] = assay: Antibacterial activity against Staphylococcus aureus ATCC 29213 measured after 24 hrs; assay type: functional; conditions: ATCC 29213, 24 h; in short: as §2
Salmonella typhimurium = assay: Bactericidal activity against Salmonella typhimurium ATCC 14028 incubated for 24 hrs followed by replating on agar plate and measured after overnight incubation; assay type: functional, Salmonella enterica subsp. enterica serovar Typhimurium; conditions: Salmonella enterica, ATCC 14028, 24 h; read-out: MBC>99.9
In short: (§3)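 Mid-log bacteria diluted in MHB to (0.5–1) × 10^5 CFU/mL and mixed 1:1 with peptide serially diluted in 0.2% BSA. After 24 h at 37 °C, 50 μL of each mixture was plated on agar and incubated overnight. MBC taken as the lowest concentration killing >99.9% of cells. At least three independent experiments, each with three technical replicates.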

Escherichia coli [8] = assay: Antibacterial activity against Escherichia coli UB1005 measured after 24 hrs; assay type: functional; conditions: UB1005, 24 h; in short: as §1
Candida albicans [9] = assay: Antifungal activity against Candida albicans cgmcc2.2086 measured after 48 hrs in presence of KCl by broth microdilution method; assay type: functional; conditions: cgmcc2.2086, 48 h
Pseudomonas aeruginosa = assay: Antibacterial activity against Pseudomonas aeruginosa ATCC 27853 measured after 24 hrs; assay type: functional; conditions: ATCC 27853, 24 h; in short: as §1
Escherichia coli [10] = assay: Antibacterial activity against Escherichia coli ATCC 25922 measured after 18 to 24 hrs in presence of MgCl2; assay type: functional
Candida albicans [11] = assay: Antifungal activity against Candida albicans cgmcc2.2086 measured after 48 hrs in presence of NH4Cl by broth microdilution method; assay type: functional; conditions: cgmcc2.2086, 48 h
Staphylococcus aureus [12] = assay: Antibacterial activity against Staphylococcus aureus ATCC 29213 measured after 18 to 24 hrs in presence of CaCl2; assay type: functional
[13] = Antibacterial activity against Salmonella pullorum ATCC 7913 measured after 24 hrs; assay type: functional, Salmonella enterica subsp. enterica serovar Pullorum; conditions: Salmonella enterica, ATCC 7913, 24 h; in short: as §1
[14] = Therapeutic index, ratio of MHC10 for hemolytic activity in human RBC to MIC95 against Escherichia coli ATCC 25922; assay type: toxicity; conditions: human red blood cells (erythrocytes), pooled result: one value given for 9 cell lines, strains, targets or settings, read-out: TI
In short: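 Therapeutic index = MHC divided by MIC. MHC is the lowest concentration giving >10% lysis of human RBC (1 h, 37 °C, 1-128 µM, A576). MIC is 95% growth inhibition by broth microdilution: bacteria in MHB 24 h at 37 °C; Candida in MOPS-buffered RPMI 1640 at (0.5–1) × 10^3 CFU mL−1, 48 h at 28 °C.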

Escherichia coli [15] = assay: Bactericidal activity against Escherichia coli K99 incubated for 24 hrs followed by replating on agar plate and measured after overnight incubation; assay type: functional; conditions: K99, 24 h, read-out: MBC>99.9; in short: as §3
Staphylococcus aureus [16] = assay: Antibacterial activity against Staphylococcus aureus ATCC 29213 measured after 18 to 24 hrs in presence of FeCl3; assay type: functional
Escherichia coli [17] = assay: Antibacterial activity against Escherichia coli ATCC 25922 measured after 18 to 24 hrs in presence of FeCl3; assay type: functional
Candida tropicalis = assay: Antifungal activity against Candida tropicalis cgmcc2.1975 measured after 48 hrs by broth microdilution method; assay type: functional; conditions: cgmcc2.1975, 48 h
In short: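 Modified CLSI M27-A2 microdilution. Yeast colonies were diluted in MOPS-buffered RPMI 1640 to a final (0.5–1) × 10^3 CFU mL−1 and mixed with an equal volume of peptide serially diluted in 0.2% BSA. After 48 h at 28 °C, MIC was read at A492 as the lowest concentration inhibiting 95% of growth. At least three independent experiments, each with three technical replicates.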

[18] = tested on: Staphylococcus epidermidis; assay: Bactericidal activity against Staphylococcus epidermidis ATCC 12228 incubated for 24 hrs followed by replating on agar plate and measured after overnight incubation; assay type: functional; conditions: ATCC 12228, 24 h, read-out: MBC>99.9; in short: as §3
Escherichia coli [19] = assay: Antibacterial activity against Escherichia coli ATCC 25922 measured after 18 to 24 hrs in presence of NaCl; assay type: functional
Staphylococcus aureus [20] = assay: Bactericidal activity against methicillin-resistant Staphylococcus aureus ATCC 43300 incubated for 24 hrs followed by replating on agar plate and measured after overnight incubation; assay type: functional; conditions: ATCC 43300, 24 h, read-out: MBC>99.9
In short: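 After the 24 h, 37 °C MHB microdilution MIC assay, 50 μL from each well was plated on agar and incubated overnight. MBC taken as lowest peptide concentration killing >99.9% of cells. At least three independent experiments, each with three technical replicates.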

Compound | MIC95 (Staphylococcus aureus [1]) [µM] | MIC95 (Candida albicans [2]) [µM] | MIC95 (Escherichia coli [3]) [µM] | MIC95 (Staphylococcus aureus [4]) [µM] | MHC10 (Erythrocyte) [µM] | MIC95 (Staphylococcus aureus [7]) [µM] | MBC (Salmonella typhimurium) [µM] | MIC95 (Escherichia coli [8]) [µM] | MIC95 (Candida albicans [9]) [µM] | MIC95 (Pseudomonas aeruginosa) [µM] | MIC95 (Escherichia coli [10]) [µM] | MIC95 (Candida albicans [11]) [µM] | MIC95 (Staphylococcus aureus [12]) [µM] | MIC95 [13] [µM] | selectivity ratio [14] | MBC (Escherichia coli [15]) [µM] | MIC95 (Staphylococcus aureus [16]) [µM] | MIC95 (Escherichia coli [17]) [µM] | MIC95 (Candida tropicalis) [µM] | MBC [18] [µM] | further results
H-AARIILRTRFR-NH2 | > 128 | > 128 | 4 | 16 | > 128 | 16 | 32 | 4 | > 128 | > 128 | 128 | > 128 | 64 | 8 | 27.4 | 8 | 16 | 16 | 32 | 32 | Activity [5]: 208 to 222 nm; viability at up to 64 µM [6]: 90 to 100%; MIC95 (Escherichia coli [19]): > 128 µM; MBC (Staphylococcus aureus [20]): 32 µM
H-AARIILRLRFR-NH2 | 16 | 8 | 2 | 2 | > 128 | 2 | 8 | 4 | 8 | 8 | 16 | 8 | 4 | 4 | 64 | 4 | 4 | 8 | 4 | 4 | Activity [5]: 208 to 222 nm; viability at up to 64 µM [6]: 90 to 100%; MIC95 (Escherichia coli [19]): 64 µM; MBC (Staphylococcus aureus [20]): 4 µM
H-AARIILRFRFR-NH2 | 32 | 8 | 2 | 2 | > 128 | 2 | 8 | 4 | 8 | > 128 | 32 | 4 | 4 | 4 | 43.5 | 4 | 4 | 16 | 4 | 4 | Activity [5]: 208 to 222 nm; viability at up to 64 µM [6]: 90 to 100%; MIC95 (Escherichia coli [19]): 64 µM; MBC (Staphylococcus aureus [20]): 4 µM
H-AARIILRRRFR-NH2 | 128 | > 128 | 8 | 32 | > 128 | 16 | 64 | 16 | 128 | > 128 | 64 | > 128 | 128 | 16 | 14.8 | 16 | 16 | 32 | 64 | 32 | Activity [5]: 208 to 222 nm; viability at up to 64 µM [6]: 90 to 100%; MIC95 (Escherichia coli [19]): 128 µM; MBC (Staphylococcus aureus [20]): 64 µM
H-AARIILRWFRR-NH2 | 32 | 8 | 2 | 8 | > 128 | 4 | 8 | 2 | 8 | 8 | 2 | 8 | 8 | 4 | 87.1 | 4 | 4 | 2 | 4 | 4 | Activity [5]: 208 to 222 nm; viability at up to 64 µM [6]: 90 to 100%; MIC95 (Escherichia coli [19]): 8 µM; MBC (Staphylococcus aureus [20]): 8 µM
CC[C@H](C)[C@H](NC(=O)CN)C(=O)NCC(=O)N[C@@H](C)C(=O)N[C@H](C(=O)N[C@@H](CC(C)C)C(=O)N[C@@H](CCCCN)C(=O)N[C@H](C(=O)N[C@@H](CC(C)C)C(=O)N[C@H](C(=O)N[C@H](C(=O)NCC(=O)N[C@@H](CC(C)C)C(=O)N1CCC[C@H]1C(=O)N[C@@H](C)C(=O)N[C@@H](CC(C)C)C(=O)N[C@H](C(=O)N[C@@H](CO)C(=O)N[C@@H](Cc1c[nH]c2ccccc12)C(=O)N[C@H](C(=O)N[C@@H](CCCCN)C(=O)N[C@@H](CCCNC(=N)N)C(=O)N[C@@H](CCCCN)C(=O)N[C@@H](CCCNC(=N)N)C(=O)N[C@@H](CCC(N)=O)C(=O)N[C@@H](CCC(N)=O)C(N)=O)[C@@H](C)CC)[C@@H](C)CC)[C@@H](C)O)[C@@H](C)O)C(C)C)C(C)C [MELITTIN] | 8 | 4 | 2 (≈ 5.69 µg/mL) | 8 (≈ 22.8 µg/mL) | 1 | 4 (≈ 11.4 µg/mL) | 2 (≈ 5.69 µg/mL) | 2 (≈ 5.69 µg/mL) | 4 | 2 (≈ 5.69 µg/mL) | 4 | 4 | 8 | 2 (≈ 5.69 µg/mL) | 0.54 | 2 (≈ 5.69 µg/mL) | 4 | 2 | 4 (≈ 11.4 µg/mL) | 4 (≈ 11.4 µg/mL) | MIC95 (Escherichia coli [19]): 4 µM; MBC (Staphylococcus aureus [20]): 4 µM (≈ 11.4 µg/mL)
H-AARIILRARFR-NH2 | > 128 | 16 | 2 | 4 | > 128 | 4 | 4 | 2 | 16 | 16 | 16 | 16 | 16 | 4 | 69.1 | 4 | 4 | 4 | 4 | 4 | Activity [5]: 208 to 222 nm; viability at up to 64 µM [6]: 90 to 100%; MIC95 (Escherichia coli [19]): 32 µM; MBC (Staphylococcus aureus [20]): 4 µM
H-AARIILRYRFR-NH2 | > 128 | 64 | 4 | 8 | > 128 | 4 | 16 | 4 | 64 | 16 | 64 | 64 | 64 | 4 | 47 | 8 | 4 | 16 | 16 | 4 | Activity [5]: 208 to 222 nm; viability at up to 64 µM [6]: 90 to 100%; MIC95 (Escherichia coli [19]): > 128 µM; MBC (Staphylococcus aureus [20]): 8 µM
